The list is not random: actives were taken first. Their share in the collection is about 6.6%.
Her2 expr inh – lowers expression of human Her2 kinase; P04626; SKBR-3 HER2 protein level, AlphaScreen, 18-24 h; hits give low values; HER2 level % of control, % at 10 µM; 65,000 compounds, 0.69% hits; AID 645;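 active means HER2 level under 5% of the carrier-only control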;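 further: 100% = DMSO carrier and 0% = 500 nM PU-H71 HSP90 inhibitor; lower value means stronger loss of Her2 protein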
Target sequence (P04626 whole entry, looked up): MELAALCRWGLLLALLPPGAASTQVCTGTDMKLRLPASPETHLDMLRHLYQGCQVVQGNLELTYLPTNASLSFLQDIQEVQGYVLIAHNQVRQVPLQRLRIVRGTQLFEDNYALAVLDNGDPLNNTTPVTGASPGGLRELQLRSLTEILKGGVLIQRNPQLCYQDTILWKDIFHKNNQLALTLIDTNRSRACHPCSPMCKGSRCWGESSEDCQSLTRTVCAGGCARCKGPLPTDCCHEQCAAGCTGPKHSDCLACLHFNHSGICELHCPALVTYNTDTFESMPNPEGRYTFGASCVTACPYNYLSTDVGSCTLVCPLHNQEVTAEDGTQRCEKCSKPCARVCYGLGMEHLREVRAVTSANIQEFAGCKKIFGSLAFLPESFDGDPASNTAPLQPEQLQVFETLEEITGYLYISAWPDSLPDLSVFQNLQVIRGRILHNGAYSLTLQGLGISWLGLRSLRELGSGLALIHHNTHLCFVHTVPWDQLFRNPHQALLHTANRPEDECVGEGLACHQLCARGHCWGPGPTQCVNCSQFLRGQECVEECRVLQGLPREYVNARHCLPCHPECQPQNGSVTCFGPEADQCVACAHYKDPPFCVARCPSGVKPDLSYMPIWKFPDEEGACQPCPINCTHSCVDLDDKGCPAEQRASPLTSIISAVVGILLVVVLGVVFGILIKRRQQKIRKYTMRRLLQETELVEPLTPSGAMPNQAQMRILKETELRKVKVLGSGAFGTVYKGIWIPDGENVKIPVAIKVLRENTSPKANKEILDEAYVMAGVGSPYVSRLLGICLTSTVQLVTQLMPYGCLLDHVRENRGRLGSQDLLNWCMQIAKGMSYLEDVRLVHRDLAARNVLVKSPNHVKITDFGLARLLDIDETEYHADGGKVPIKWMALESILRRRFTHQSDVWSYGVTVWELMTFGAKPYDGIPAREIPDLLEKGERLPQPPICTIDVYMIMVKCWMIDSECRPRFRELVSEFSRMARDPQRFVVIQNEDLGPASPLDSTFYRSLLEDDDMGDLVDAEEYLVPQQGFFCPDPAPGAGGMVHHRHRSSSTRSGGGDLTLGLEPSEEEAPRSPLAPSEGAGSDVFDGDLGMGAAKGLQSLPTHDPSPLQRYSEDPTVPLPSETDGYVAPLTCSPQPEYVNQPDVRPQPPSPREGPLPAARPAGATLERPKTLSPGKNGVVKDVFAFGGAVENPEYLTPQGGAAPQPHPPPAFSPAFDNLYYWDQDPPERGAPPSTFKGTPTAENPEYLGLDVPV
tolC growth inh – growth inhibitors of E. coli BW25113 tolC mutant; OD615; growth inhibition, % at 10 µM (by protocol); 65,000 compounds, 2.2% hits; AID 573;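 active means growth inhibition at or above a cutoff equal to the mean over every tested compound plus 3 SD, cut at about 60% in these data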;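 further: growth measured after 20 h incubation at 37 °C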
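Test system – E. coli BW25113 ΔtolC::kan, tolC deletion mutant strain · Detection – OD at 615 nm · Buffer or medium – LB with kanamycin 50 µg/mL · Times – 20 h compound exposure of bacteria at 37 °C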
PostGolgi yeast – growth inhibition of a yeast mutant, post-Golgi transport screen. post-Golgi transport phenotypic cell assay. inhibition, % at 10 µM. 98,000 compounds, 0.9% hits;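 further: yeast cells grown in 1536-well plates; yeast grown about 18 h at 30C before absorbance read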
E coli WT exp – blocks growth of wild type E. coli BW25113 | AID 710 | growth inhibition, % at 100 µM | 98,000 compounds, 0.15% hits | OD600 absorbance;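 active means growth inhibition above about 50% at one test dose, limit read from the data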;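 further: growth measured after 20 h incubation at 37 °C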
PostGolgi ctrl – growth of the yeast control strain, post-Golgi counter-screen | efflux-deficient yeast background strain, growth absorbance A615, 16 h | inhibition, % at 10 µM | 98,000 compounds, 5% hits | AID 738
The depositor's hits bear a star; · = not tested or not shown. Unless noted, no stated cut-off is given here; in the data, active means inhibition above about 30%; inactive means the rest.

SMILES	Her2 expr inh	tolC growth inh	PostGolgi yeast	E coli WT exp	PostGolgi ctrl
CC(C)Cn1c(=O)c2c(c3ccccc31)OC(C)C(=O)N2 (configuration not stated)	90	-11	2	-4	14
CCCCn1c(SCC(=O)Nc2cc(NC(=O)c3ccco3)ccc2C)nc2ccccc2c1=O	-16*	5	-6	1	9
CC(=O)N=c1cccc(NC(C)=O)n1O	99	-9	9	0	9
Cc1ccccc1Nc1nnc(SCC(=O)NC(=O)NCc2ccco2)s1	116	12	-2	-9	3
COc1ccc(CNC(=O)COC(=O)c2cnccn2)cc1	·	·	1	3	6
CC(=O)Nc1ccc(S(=O)(=O)N2CCCc3ccccc32)cc1	68	38	5	-7	5
CCc1nnc(NC(=O)C(C)Sc2ccccc2)s1 (configuration not stated)	110	1	1	4	-6
Cn1c(=O)c2c(nc(Br)n2CCCc2ccccc2)n(C)c1=O	106	8	-1	4	2
COc1ccccc1N1CCN(C(=O)c2cc(-c3cccc(Cl)c3)on2)CC1	84	69*	-2	-18	21
COc1ccc(C(=O)Nc2ccc(Cl)c(Cl)c2)c(OC)n1	58	-18	0	-3	6
NC(=O)NC(Cc1ccccc1)C(=O)NCC1(N2CCCCC2)CCCCC1 (configuration not stated)	74	-13	18	2	17
O=C(CSc1nc(N2CCCCC2)nc(N2CCCCC2)n1)NC1CCCCC1	69	7	·	·	·
Cc1ccc(C2C(C=Nc3c(C)n(C)n(-c4ccccc4)c3=O)=C(c3ccccc3)Oc3ccccc32)cc1 (configuration not stated)	·	·	-10	-24	7
Cc1c(-n2cc(C(=O)c3cc(Br)ccc3O)cc(C#N)c2=O)c(=O)n(-c2ccccc2)n1C	·	·	0	-1	12
COc1cccc(N2C(=O)N(c3ccccc3Cl)C3CS(=O)(=O)CC32)c1 (configuration not stated)	96	-20	0	4	-2
O=C1CCCc2nc3nc4ccccc4n3cc21	68	93*	-5	46	-6
COc1ccccc1-c1noc(-c2cccs2)n1	·	·	-2	3	32*
Cc1ccc(NC2=CC(=O)CC(C)(C)C2)cc1C	94	1	3	6	8
O=C1c2ccccc2C(=O)N1CCCCSc1nc2ccccc2o1	·	·	11	-17	30*
O=C(Nc1ccccc1N1CCN(C(=O)c2ccccc2)CC1)c1cc2ccccc2o1	90	-8	-4	-1	36*
Cn1c(C(=O)N2CCCCCC2)cc2c(=O)n(C)c3ccccc3c21	76	7	-7	1	9
O=C(CSc1nnc(SCC(=O)c2ccco2)s1)c1ccco1	53	1	1	3	20
CCc1nc(SCC(=O)N2CCc3ccccc32)c2oc3ccccc3c2n1	95	-23	·	·	·
Cn1c(=O)c(=O)n(C)c2cc(S(=O)(=O)N3CCN(c4cccc(C(F)(F)F)c4)CC3)ccc21	72	-18	-5	-11	1
Cc1sc(NC(=O)c2ccco2)c(C(c2cccnc2)N2CCCC2)c1C (configuration not stated)	·	·	0	-8	39*
SMILES	Her2 expr inh	tolC growth inh	PostGolgi yeast	E coli WT exp	PostGolgi ctrl
CCCCc1nc(N2CCOCC2)c(C#N)c2c1CCCC2	98	27	5	5	25
COC(=O)c1cc2sc(Cl)cc2n1CC(=O)NCC1CCCO1 (configuration not stated)	·	·	6	6	36*
CCOC(=O)C1=C(N)OC2=C(C(=O)CC(C)(C)C2)C1c1ccco1 (configuration not stated)	94	-3	1	-1	-1
Cc1nnc(NCc2n[nH]c(=O)c3ccccc23)c2ccccc12	72	9	8	1	1
CCCCN(CCCC)S(=O)(=O)c1ccc(C(=O)Nc2nnc(COC)o2)cc1	-17*	97*	1	5	-3
O=C(Nc1ccc(F)cc1)NC1(C(=O)NCc2ccco2)CCCCC1	90	-11	4	-7	32*
O=C(Nc1ccccc1N1CCCCC1)c1ccccc1F	96	88*	-4	2	34*
Cc1ccccc1OCc1nnc2c3cnn(C)c3ncn12	100	-5	-9	3	34*
COc1ccc(S(=O)(=O)Cc2ccc(C(=O)N3CCN(c4ccccc4)CC3)o2)cc1	53	20	2	-3	2
CCOC(=O)Cn1ncc(-c2ccccc2)c1N	111	-11	3	-5	3
CCn1c(CCn2ccnc2C)n[nH]c1=S	82	-12	-4	-2	38*
COc1ccc(-c2cc(C(=O)N3CCCc4ccccc43)no2)cc1	84	63*	1	-17	9
CS(=O)(=O)N(CC(=O)Nc1ccccc1Sc1ccccc1)c1cccc(Br)c1	·	·	9	-32	41*
Cc1c(N2C(=O)CSC23C(=O)Nc2ccccc23)c(=O)n(-c2ccccc2)n1C (configuration not stated)	104	-5	-7	3	40*
O=C(COn1nnc2ccccc21)NCC1CCCCC1	108	0	-1	-5	5
Cc1cc(C)n2nc(C(=O)OCCOc3ccc(F)cc3)nc2n1	96	-22	-3	8	2
O=C(Cc1cccs1)Nc1cccc(-c2nc3ccccc3o2)c1	·	·	-13	-1	-3
O=C(c1ccc2c(c1)N(Cc1ccccc1)CCS2)N1CCCCC1	·	·	2	-12	43*
COc1ccc(C(=O)Nc2ccc(S(=O)(=O)N3CCCCC3C)cc2)c(OC)c1OC (configuration not stated)	85	66*	1	-12	4
CN(c1ccc(C(=O)N2CCOCC2)cc1[N+](=O)[O-])C1CCCCC1	·	·	2	7	2
O=C(O)C1C2CCC(O2)C1C(=O)NCCC1=CCCCC1 (configuration not stated)	86	-28	-2	-3	30*
Cc1ccc(/C=C/C(O)=C2/C(=O)N(C)C3(C)CC2c2ccccc2O3)cc1 (configuration not stated)	·	·	7	-3	44*
CCC(C)c1ccc2oc(-c3ccc(NC(=O)Cn4cnc5c(=O)n(C)c(=O)n(C)c54)cc3)nc2c1 (configuration not stated)	130	-9	-17	-10	76*
COc1ccc(NC(=O)c2cccs2)cc1O	111	-14	-4	19	1
CCOC(=O)c1sc2nc(N3CCOCC3)c3c(c2c1N)CCCC3	88	-7	7	-4	15
CCCc1cc(=O)[nH]c(SCc2ccccc2Cl)n1	·	·	4	5	45*
Cc1ccc(Cn2c(CN(C)Cc3ccccc3)nc3c2c(=O)n(C)c(=O)n3C)cc1	93	50	0	-5	38*
